Broadly, the Kd is the constant that tells how readily two partners part at equilibrium.

Assay [1] has as its target T1, Histamine H2 receptor (Cavia porcellus, UniProt P47747). Description: Antagonistic activity against H2 receptor in guinea pig was evaluated. An outline of the steps: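 Isolated guinea pig atrium preparation loaded with 400-mg tension, with propranolol (0.5 μM) present throughout. Histamine concentration-response curves were run with and without several antagonist concentrations (B). The dose ratio x was taken from histamine concentrations giving half-maximal responses. K_B was calculated as B/(x − 1), and pA2 = −log K_B.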

Assay [2] deals with T1, Histamine H2 receptor. Briefly: Antagonistic activity against H2 receptor in guinea pig.

T1 sequence (P47747 whole entry): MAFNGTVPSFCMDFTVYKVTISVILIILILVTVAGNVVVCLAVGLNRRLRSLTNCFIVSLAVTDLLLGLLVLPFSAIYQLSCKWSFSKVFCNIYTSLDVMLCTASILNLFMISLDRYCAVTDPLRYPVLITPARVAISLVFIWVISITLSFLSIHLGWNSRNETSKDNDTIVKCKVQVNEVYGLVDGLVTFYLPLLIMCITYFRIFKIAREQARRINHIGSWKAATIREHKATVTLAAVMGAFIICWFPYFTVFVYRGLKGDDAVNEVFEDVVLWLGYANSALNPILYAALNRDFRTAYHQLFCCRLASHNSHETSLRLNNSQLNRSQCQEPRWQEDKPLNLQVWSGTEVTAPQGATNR

As for `CSC(=NCCSCc1[nH]cnc1C)NCCCc1cnc[nH]1`, the Kd on Histamine H2 receptor [1] was found to be 17.8 µM.
On to `Cc1nc[nH]c1CSCCNC(=N)NCCCc1cn(C)cn1`, for which binding at Histamine H2 receptor [2] was put at a Kd of 1.58 µM.

These data come from BindingDB's records for doi:10.1021/jm00148a007 (1985).
